The values that follow come from PubChem BioAssay.

In general, inhibition refers to the change of the read-out against control, counted positive when it falls.

Assay [1] is described as follows: inhibitors of TNFa-induced NFkB p65 translocation, primary screen, imaging, HUVEC, MLSMR starter and 10KST1 sets (AID 438).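 For inhibition: signal is the nuclear over cytoplasmic p65 intensity ratio per well.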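 Note: compound added about 3h40 before a 20 min TNFalpha stimulation.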 To be noted: HUVEC TNFa-induced p65 nuclear translocation; cell count: measured here: nuclei count (cytotoxicity indicator), at 2.08 µM; inhibition: at 2 µM, stronger effect = higher value, 0% TNFa-plus-vehicle, 100% no-TNFa wells.
Assay [2] in a line: inhibitors of E-selectin induction by TNFa, primary screen, imaging, HUVEC, immunofluorescence, MLSMR starter and 10KST1 sets (AID 487;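 active = visually confirmed hit in the image check and inhibition above 20%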;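 for inhibition: signal is fraction of cell area covered by stained E-selectin grains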;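 for nuclei count: 100% = median nuclei count of all wells on the same plate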). Particulars: HUVEC TNFalpha-induced E-selectin immunofluorescence imaging, at 2 µM; inhibition: stronger effect = higher value; nuclei count: measured here: cell number, toxicity.
The nature of assay [3]: DUSP6 inhibitors restoring Erk phosphorylation by chemical complementation, primary imaging in DUSP6-transfected HeLa (AID 609;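 active = compounds giving at least 50% inhibition in the cell-based MKP-3 phosphatase rescue imaging test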;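 for inhibition: phospho-Erk level distribution per well compared with pooled transfected vehicle control wells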). To be noted: HeLa MKP-3 transfected, phospho-Erk imaging KS statistic, at 10 µM, cells stimulated with TPA for 15 min.
For assay [4], the target named is Dual specificity protein phosphatase 6 (Homo sapiens) (UniProt Q16828). The description is as above. To be noted: HeLa MKP-3 transfected, phospho-Erk imaging KS statistic; at 10 µM; stronger effect = higher value; cells stimulated with TPA for 15 min.
Assay [5] concerns the target Voltage-gated potassium channel subunit beta-2 (Rattus norvegicus) (UniProt P62483). Briefly: KvBeta enzyme negative modulators, primary screen, biochemical, NADPH fluorescence (AID 622;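 active = fluorescence slope higher than the sample average by over 3 SD, cut at about -0.22 in these data, passing the limit was not always enough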;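 note: slope of raw intensity against log time taken from 70 to 1610 s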). To be noted: recombinant KvBeta, 4-cyanobenzaldehyde reduction, at 10 µM, stronger effect = higher value.
Assay [6] shares this target. Briefly: KvBeta positive modulators, primary screen, biochemical, NADPH fluorescence (AID 623;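 active = NADPH fluorescence slope more negative than the mean of all samples by about 3 SD, 99.7% confidence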;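 note: fluorescence intensity change per second fitted from 20 to 320 s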). Particulars: Recombinant KvBeta, NADPH fluorescence decrease slope, 10 min; at 10 µM; stronger effect = lower value.
In assay [7] the target is Muscarinic acetylcholine receptor M4 (Homo sapiens) (UniProt P08173). Briefly: compounds altering M4/GIRK thallium flux, either direction, primary screen, M4 allosteric agonist project, cell-based, HEK293 M4/GIRK, BTC-AM (AID 625;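 active = fluorescence slope after compound addition differing from the mean of all tested samples at 99.7% confidence, mostly higher but some lower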;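 note: thallium influx through GIRK channels coupled to M4 in HEK293 cells with BTC-AM dye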). Particulars: at 10 µM, actives lie on both sides. The method, boiled down: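 Material: HEK293 cells with M4 receptor and GIRK channels; Times: cells overnight at 37 °C, BTC-AM loading 1 h, reads 2 min total; Technique: kinetic BTC-AM fluorescence sampled at 1 Hz, 10 s pre-addition baseline; Read-out basis: slope over 15–24 s of trace normalized to starting intensity; Controls: carbachol positive, DMSO negative.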

Assay [8] in a line: inhibitors of larval lipid processing in zebrafish, primary screen, whole organism, PED6 fluorescence, gall bladder and intestine (AID 686;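 active = a full or partial loss of lipid-probe fluorescence in the fish gall bladder, intestine or both, judged by eye; inactive = no fluorescence loss, or compound toxic to the fish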;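 note: larvae 5 to 7 days old with five fish per well; signal comes from phospholipase A2 cleavage of quenched PED6 carried via bile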). To be noted: Zebrafish larvae PED6 lipid processing, fluorescence scoring; screened at 20 µM (by protocol). The essentials: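 Incubation: overnight exposure of larvae to compound plus PED6 / Test system: live zebrafish larvae aged 5-7 days, whole organism / Amount: 5 larvae per well / Read-out basis: visual per-well fluorescence inhibition score / Signal: visual fluorescence microscopy scoring of gall bladder, gut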

A short description of assay [9]: inhibitors of Chlamydomonas gravitaxis, primary screen, whole organism, Chlamydomonas reinhardtii, WT vs cilia-less mutant, absorbance, 96-well (AID 463189;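 active = inhibition at or above 50% relative to wild type and mutant plate controls; inactive = inhibition below 50%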;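 note: 0% = wild type cc124 cells in DMSO and 100% = ciliumless bld1 mutant cells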). Particulars: OD600 absorbance, 2 days, at 10 µM, stronger effect = higher value.
[10] abbreviates: measured here: cell density z-score.
The mark [11] stands for this setting: measured here: nuclear c-Myc green intensity z-score.
[12] abbreviates: measured here: nuclear pErk red intensity z-score, stronger effect = higher value.

The source made the active and inactive calls.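 Rule for the calls, unless noted: active = inhibition above 20% together with a positive visual image hit; inconclusive = visual image hit but inhibition not above 20%; inactive = no visual image hit.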

Sequence of Voltage-gated potassium channel subunit beta-2 (Rattus norvegicus) (P62483 whole entry, looked up): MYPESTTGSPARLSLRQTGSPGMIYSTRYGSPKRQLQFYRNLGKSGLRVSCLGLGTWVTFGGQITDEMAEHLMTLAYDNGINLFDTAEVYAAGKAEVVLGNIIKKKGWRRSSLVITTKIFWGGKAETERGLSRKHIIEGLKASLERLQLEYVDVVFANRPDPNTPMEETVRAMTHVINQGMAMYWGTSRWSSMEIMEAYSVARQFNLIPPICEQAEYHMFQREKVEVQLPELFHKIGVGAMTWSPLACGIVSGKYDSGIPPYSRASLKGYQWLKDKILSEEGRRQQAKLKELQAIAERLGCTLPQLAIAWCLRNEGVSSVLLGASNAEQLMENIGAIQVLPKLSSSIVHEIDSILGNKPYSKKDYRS
Sequence of Dual specificity protein phosphatase 6 (Homo sapiens) (Q16828 whole entry, looked up): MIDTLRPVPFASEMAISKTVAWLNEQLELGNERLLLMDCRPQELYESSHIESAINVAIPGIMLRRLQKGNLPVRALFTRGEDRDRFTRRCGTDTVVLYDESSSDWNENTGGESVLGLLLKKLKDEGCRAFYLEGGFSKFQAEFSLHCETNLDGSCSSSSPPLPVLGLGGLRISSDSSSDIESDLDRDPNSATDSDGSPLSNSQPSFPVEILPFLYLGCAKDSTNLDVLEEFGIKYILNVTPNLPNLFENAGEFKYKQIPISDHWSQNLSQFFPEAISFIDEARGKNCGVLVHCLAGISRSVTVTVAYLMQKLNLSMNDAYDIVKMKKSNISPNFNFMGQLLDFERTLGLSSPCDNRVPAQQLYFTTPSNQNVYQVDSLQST
Sequence of Muscarinic acetylcholine receptor M4 (Homo sapiens) (P08173 whole entry, looked up): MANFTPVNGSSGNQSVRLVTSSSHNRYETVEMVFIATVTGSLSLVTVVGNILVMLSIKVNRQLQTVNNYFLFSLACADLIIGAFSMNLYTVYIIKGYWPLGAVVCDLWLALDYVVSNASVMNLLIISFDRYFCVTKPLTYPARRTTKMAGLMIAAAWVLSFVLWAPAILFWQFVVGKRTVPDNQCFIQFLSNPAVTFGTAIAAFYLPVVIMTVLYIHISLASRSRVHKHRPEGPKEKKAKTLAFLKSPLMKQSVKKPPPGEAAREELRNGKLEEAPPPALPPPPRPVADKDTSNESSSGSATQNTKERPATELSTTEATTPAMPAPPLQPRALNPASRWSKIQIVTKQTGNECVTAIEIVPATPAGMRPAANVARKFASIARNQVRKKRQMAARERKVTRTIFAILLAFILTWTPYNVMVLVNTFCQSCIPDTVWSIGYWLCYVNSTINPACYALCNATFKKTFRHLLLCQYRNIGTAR

Consider `CCc1ccc(NC(=O)CSC2=C(C#N)C(c3ccc4c(c3)OCO4)CC(=O)N2)cc1` (centres undefined), for which, in assay [1], the cell count was found to be 599. For the same compound, the inhibition in assay [1] is -14% (inactive); in assay [2], 41.8% (inactive); in assay [4], 22.7% (inactive); in assay [9], -5% (inactive). In [2], this compound came in with a nuclei count of 91.1%. Besides, the z-score in assay [3] (setting [10]) is 1.39; in assay [3] (setting [11]), -1.52; in assay [3] (setting [12]), -0.214. The fluorescence slope in assay [5] was -0.491 (inactive); in assay [7], 0.00667 (inactive). Moreover, in assay [6], the NADPH fluorescence slope is -4.6e-05 (inactive). Also, the compound was called inactive in [8].
As to `COc1ccc(-c2nn(C)c(=O)c3ccccc23)cc1NS(C)(=O)=O`, the cell count in assay [1] came out at 373. Moreover, the inhibition is -6.1% (inactive) in assay [1], -7.8% (inactive) in assay [2], 11.9% (inactive) in [4] and -10.8% (inactive) in [9]. For the same compound, in [2], the nuclei count was found to be 104%. Further, the figures for the z-score in assay [3] (setting [10]), in [3] (setting [11]) and in assay [3] (setting [12]) were -0.517, 0.9 and -0.714, respectively. For the same compound, the fluorescence slope in assay [5] was -0.509 (inactive); in assay [7] it was 0.00473 (inactive). Further, the NADPH fluorescence slope in [6] is 1.7e-05 (inactive). The compound was classed as inactive in assay [8].
Consider `CC1(C)Cc2c(C#N)c(SCC(=O)c3ccccc3)nc(N3CCOCC3)c2CS1`, for which the cell count in assay [1] worked out at 567. Moreover, the inhibition in [1] was -9.1% (inactive); in assay [2] it was -119% (inactive); in assay [4], 5.42% (inactive); in assay [9], 34.2% (inactive). The same compound came in with a nuclei count in [2] of 93.2%. In addition, the z-score in [3] (setting [10]) is 0.0433; in [3] (setting [11]), -1.53; in [3] (setting [12]), 0.585. Besides, the figures for the fluorescence slope in assay [5] and in [7] were -0.491 (inactive) and 0.00928 (inactive), respectively. Besides, the NADPH fluorescence slope in [6] was 1.6e-05 (inactive). The outcome in assay [8] was inactive.
In the case of `Cn1c(=O)c2c(nc(Br)n2CCSc2nc3ccccc3o2)n(C)c1=O`, in assay [1], the cell count came to 608. Besides, the inhibition in [1] was -8.8% (inactive); in assay [2], 32.7% (inactive); in assay [4], 17.4% (inactive); in assay [9], 45.2% (inactive). In assay [2], the nuclei count worked out at 175%. Besides, the z-score in assay [3] (setting [10]) is -0.0761; in [3] (setting [11]), 0.135; in assay [3] (setting [12]) it was -1.22. The fluorescence slope was -0.346 (inactive) in assay [5] and 0.00576 (inactive) in assay [7]. Further, the NADPH fluorescence slope in assay [6] is -7e-06 (inactive). Moreover, the call in assay [8] was inactive.
For the compound `Cc1cc(C)n(CC2CC(=O)N(c3ccc(F)c(Cl)c3)C2=O)n1` (centres undefined), the cell count in assay [1] turned out to be 460. In addition, the inhibition in assay [1] was -0.7% (inactive); in assay [2], -64.8% (inactive); in [4], -3.97% (inactive); in assay [9], -11.1% (inactive). This compound also registered a nuclei count in assay [2] of 111%. Besides, the z-score in assay [3] (setting [10]) was -0.992; in assay [3] (setting [11]), 0.731; in assay [3] (setting [12]), -1.56. Besides, the fluorescence slope in assay [5] was -0.314 (inactive); in [7], 0.00494 (inactive). For the same compound, the NADPH fluorescence slope in assay [6] is 1.8e-05 (inactive). The compound was classed as inactive in [8].
For `CSc1nc2sc3c(c2c2nnnn12)CCCC3`, the cell count in assay [1] was found to be 506. Further, the inhibition in assay [1] is -14.9% (inactive); in assay [2], -77.3% (inactive); in [4] it was -5.81% (inactive); in assay [9] it was 31% (inactive). For the same compound, the nuclei count in assay [2] was 118%. Also, the results for the z-score in [3] (setting [10]), in assay [3] (setting [11]) and in assay [3] (setting [12]) were 0.676, -0.0981 and -1.25, respectively. Besides, the values for the fluorescence slope in assay [5] and in assay [7] were -0.455 (inactive) and 0.00421 (inactive), respectively. Also, the NADPH fluorescence slope in assay [6] is -7.9e-06 (inactive). In addition, the result in [8] was inactive.
Regarding `Cc1ccc(Cn2ncc3c(N4CCOCC4)ncnc32)cc1`, in assay [1], the cell count was 551. Besides, the inhibition in assay [1] was -1.3% (inactive); in assay [2] it was -9.4% (inactive); in [4], 7.93% (inactive); in [9] it was -4.03% (inactive). In addition, in assay [2], the nuclei count came out at 152%. In addition, the z-score in assay [3] (setting [10]) was 0.711; in [3] (setting [11]), -0.178; in assay [3] (setting [12]), 0.142. For the same compound, the values for the fluorescence slope in [5] and in assay [7] were -0.363 (inactive) and 0.00641 (inactive), respectively. The NADPH fluorescence slope in [6] is -3.8e-05 (inactive). In addition, the result in assay [8] was inactive.
Consider `COc1ccc(CSC2=NCCN2)cc1Cl`, for which the cell count in [1] amounted to 382. The inhibition is -2.2% (inactive) in assay [1], -95.2% (inactive) in [2], 9.42% (inactive) in [4] and 143% (active) in assay [9]. The nuclei count in [2] was 83.1%. Further, the z-score was -0.238 in assay [3] (setting [10]), 2.09 in assay [3] (setting [11]) and 0.748 in [3] (setting [12]). The fluorescence slope was -0.459 (inactive) in [5] and 0.00397 (inactive) in assay [7]. Besides, in assay [6], the NADPH fluorescence slope was -7e-05 (inactive). Further, in assay [8], the outcome was inactive.
With `COC(=O)CSc1nc(C)c(Oc2ccccc2)c(=O)[nH]1`, the cell count in [1] was 726. In addition, the inhibition in assay [1] was 7.2% (inactive); in [2], -102% (inactive); in assay [4], -2.09% (inactive); in assay [9] it was -8.15% (inactive). This compound registered a nuclei count in [2] of 162%. The z-score in assay [3] (setting [10]) is -1.93; in assay [3] (setting [11]), 2.21; in [3] (setting [12]), -0.257. Further, the fluorescence slope is -0.424 (inactive) in assay [5] and 0.00506 (inactive) in assay [7]. Besides, in [6], the NADPH fluorescence slope was -5.8e-05 (inactive). For the same compound, the result in assay [8] was inactive.
Take `Cc1ccc(-n2[nH]c(C)c(C=Nc3cc(C)ccn3)c2=O)cc1`: the cell count in assay [1] stood at 512. In addition, the inhibition in [1] is 3% (inactive); in assay [2], 4.6% (inactive); in assay [4], -13.3% (inactive); in assay [9], 51.3% (active). The nuclei count in [2] amounted to 87.7%. Also, the z-score in assay [3] (setting [10]) was -0.346; in assay [3] (setting [11]) it was -0.03; in [3] (setting [12]) it was 0.605. For the same compound, the fluorescence slope in assay [5] is -0.459 (inactive); in [7], 0.0056 (inactive). Further, the NADPH fluorescence slope in [6] is -3.6e-05 (inactive). The compound was called inactive in assay [8].
Turning to `O=c1cc(N2CCCCC2)nc2n1CCCS2`, the cell count in assay [1] is 568. Besides, the inhibition in [1] was 2.3% (inactive); in assay [2], 20.6% (inactive); in assay [4] it was 29.7% (inactive); in assay [9] it was 33.9% (inactive). This compound also registered a nuclei count in [2] of 149%. The results for the z-score in [3] (setting [10]), in assay [3] (setting [11]) and in assay [3] (setting [12]) were 0.266, -0.928 and -0.473, respectively. For the same compound, the fluorescence slope was -0.39 (inactive) in assay [5] and 0.00586 (inactive) in assay [7]. Further, the NADPH fluorescence slope in [6] is -1.9e-05 (inactive). For the same compound, the call in assay [8] was inactive.
On to `Cn1c(=O)c2c(nc(NCCCO)n2Cc2cccc(C(F)(F)F)c2)n(C)c1=O`, for which the cell count in [1] is 652. For the same compound, the inhibition was -11.8% (inactive) in [1], -70% (inactive) in [2], -5.95% (inactive) in assay [4] and -3.98% (inactive) in assay [9]. In addition, the nuclei count in assay [2] turned out to be 95.4%. Besides, the z-score in [3] (setting [10]) is -1.68; in assay [3] (setting [11]) it was -0.0388; in assay [3] (setting [12]), 0.32. In addition, the fluorescence slope was -0.492 (inactive) in [5] and 0.00722 (inactive) in [7]. Also, the NADPH fluorescence slope in assay [6] was -6.8e-05 (inactive). Moreover, the call in assay [8] was inactive.
For the compound `O=C(O)c1ccc(C2CCCCC2)cn1`, the cell count in assay [1] came out at 532. Besides, the inhibition was 0.5% (inactive) in [1], -129% (inactive) in assay [2], 3.97% (inactive) in assay [4] and -1.91% (inactive) in assay [9]. The compound further had a nuclei count in [2] of 197%. Also, the z-score in assay [3] (setting [10]) is -1.16; in assay [3] (setting [11]), 0.871; in assay [3] (setting [12]) it was -1.14. Further, the values for the fluorescence slope in assay [5] and in [7] were -0.444 (inactive) and 0.00555 (inactive), respectively. In addition, the NADPH fluorescence slope in assay [6] is -4.4e-05 (inactive). In [8], the compound was called inactive.
